Measurements of several laboratories.
Compare with care: the assays were run in different laboratories.
HTR2A: 5-hydroxytryptamine receptor 2A (HTR2A, Homo sapiens, UniProt P28223)
SRD5A1: 3-oxo-5-alpha-steroid 4-dehydrogenase 1 (SRD5A1, Homo sapiens, UniProt P18405)

Compound | target | assay | test system | conditions | inhibition [%]
CCN1/C(=C/C(C)=O)Sc2ccc(F)cc21 | Endothelin-1 receptor (EDNRA, Homo sapiens, UniProt P25101) | ligand displacement, radioligand |  | 10 µM | 9.86
COc1cc2c3c(c1OC)-c1c(OC)ccc(N4CCOCC4)c1CC3N(C)CC2 (stereo not drawn) | HTR2A | ligand displacement, radioligand |  | 10 µM | 49
COC(=O)C=Cc1ccc(OC)c(OC)c1 | SRD5A1 | enzyme activity in cells, inhibitor | HaCaT | 50 µM | 26.1
Cc1cc(F)cc2c(CCC(=O)N[C@@H]3C(=O)NC[C@H]3O)c(-c3ccc(F)cc3)[nH]c12 | Cannabinoid receptor 1 (CNR1, Homo sapiens, UniProt P21554) | cell-free assay |  | 10 µM | -2
Cc1cc(O)c(-c2ccc([C@@H](C)CN(C)C)cc2)c2c1[nH]c(=O)c1sccc12 | Serine/threonine-protein kinase VRK2 (VRK2, Homo sapiens, UniProt Q86Y07) | enzyme activity, inhibitor |  | 0.1 µM | 3.23
O=C(O)/C=C/c1ccc(O)c(O)c1 | SRD5A1 | enzyme activity in cells, inhibitor | HaCaT | 50 µM | 6.07
NC/C(=C\F)COc1cccc(Cn2c(=S)[nH]c(=O)c3[nH]cnc32)c1 | Hepatic sodium/bile acid cotransporter (SLC10A1, Homo sapiens, UniProt Q14973) | transporter uptake, inhibitor |  | 30 µM | < 50
CC[N+]1(C)CCc2cc(OC)c(OC)c3c2C1Cc1cccc(OC)c1-3 (stereo not drawn) | HTR2A | ligand displacement, radioligand |  | 10 µM | 3
COC(=O)C=Cc1ccc(OC(C)=O)c(OC(C)=O)c1 | SRD5A1 | enzyme activity in cells, inhibitor | HaCaT | 50 µM | 25.1
